ChEMBL document CHEMBL5131497, “Design, Synthesis, and Characterization of TNP-2198, a Dual-Targeted Rifamycin-Nitroimidazole Conjugate with Potent Activity against Microaerophilic and Anaerobic Bacterial Pathogens” (J Med Chem, 2022)
≈ marks a conversion by molar mass, not a printed value.

Columns and labels:
[1] = Oral bioavailability in Sprague-Dawley rat at 50 mg/kg; type: ADME, organism-based; conditions: in vivo
Gardnerella vaginalis [2] = test: Antibacterial activity against Gardnerella vaginalis ATCC 14018; type: functional
Helicobacter pylori [3] = test: Resistance development in Helicobacter pylori MMX 3719 assessed as spontaneous resistance frequency using at 1.90 x 10^8 CFU inoculum at 4 ug/ml; type: functional; conditions: dose 4 µg/ml
Method in brief: (§1)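 H. pylori MMX 3719 exposed to 0.5, 1, 2 and 4 µg/mL drug with an inoculum of 1.90×10^8 CFU at each level. Two independent tests were run, and resistant colonies were counted and averaged. A spontaneous resistance frequency was reported for each concentration, and the MPC was taken across the concentrations tested.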

Prevotella bivia = test: Antibacterial activity against Prevotella bivia ATCC 29303/MMX 5718; type: functional
Syrian golden hamster [4] = test: Antibacterial activity against Clostridioides difficile UNT-103-1 infected in Syrian hamster assessed as survival at 5 mg/kg, po administered once a daily for 5 days after 18 hrs post 10 mg/kg clindamycin treatment; type: functional, Mesocricetus auratus; conditions: time 5 day
Method in brief: (§2)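 Male Golden Syrian hamsters (80-90 g), housed singly, were gavaged with C. difficile UNT103-1 grown in sporulation medium broth and diluted to OD600 1 in prereduced broth. […] From 18 h later, drug or vehicle was given by oral gavage once daily for 5 days. Survival was recorded through day 21.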

[5] = Volume of distribution at steady state in Sprague-Dawley rat at 10 mg/kg, iv; type: ADME, organism-based; conditions: in vivo, read-out: Vdss
[6] = AUC in C57BL/6 mouse at 5 mg/kg, iv; type: ADME, organism-based; set-up: dose 5 mg/kg, route iv; conditions: in vivo
Method in brief: (§3)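 Plasma PK after single intravenous or oral dosing. Mice C57BL/6 at 5 mg/kg IV or 20 mg/kg PO; Sprague–Dawley rats at 10 mg/kg IV or 50 mg/kg PO; beagle dogs at 5 mg/kg IV or 25 mg/kg PO. AUC reported in ng·h/mL. Clearance from the IV arms in mL/min·kg.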

Bifidobacterium longum = test: Antibacterial activity against Bifidobacterium longum ATCC 15707; type: functional
[7] = Drug distribution in Sprague-Dawley rat large intestine content measured at 12 hrs; type: ADME, tissue-based; conditions: read-out: Ct
Method in brief: (§4)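 Sprague–Dawley rats were dosed with TNP-2198. Concentrations were measured in plasma (ng/mL) and in tissues or contents (ng/g) at 0.5, 2, 6, 12 and 24 h after dosing. Values below the limit of quantification are reported as BLOQ.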

[8] = Tmax in C57BL/6 mouse at 20 mg/kg, po; type: ADME, organism-based; conditions: in vivo
Syrian golden hamster [9] = test: Antibacterial activity against Clostridioides difficile UNT-103-1 infected in Syrian hamster assessed as survival at 15 to 45 mg/kg, po administered once a daily for 5 days after 18 hrs post 10 mg/kg clindamycin treatment and measured upto 21 days; type: functional, Mesocricetus auratus; conditions: dose 15-45 mg/kg, time <= 21 day; method in brief: as §2
Helicobacter pylori [10] = test: Antibacterial activity against Helicobacter pylori infected in C57/BL6 mouse assessed as bacterial load in stomach at 5 mg/kg administered twice daily via oral gavage starting from 7 days post inoculation and administered for 7 days (reference value: 5.25 log10CFU); type: functional; conditions: time 7 day
Clostridioides difficile [11] = test: Resistance development in Clostridioides difficile MMX 4381 assessed as mutation prevention concentration using at 1.90 x 10^8 CFU inoculum; type: functional; conditions: dose 0.5 µg/ml
[12] = Drug distribution in Sprague-Dawley rat brain measured at 0.5 hrs; type: ADME, tissue-based; conditions: read-out: Ct; method in brief: as §4
[13] = Drug distribution in Sprague-Dawley rat stomach content measured at 6 hrs; type: ADME, tissue-based; conditions: read-out: Ct; method in brief: as §4
Gardnerella vaginalis [14] = test: Antibacterial activity against Gardnerella vaginalis ATCC 49145; type: functional
[15] = Drug distribution in Sprague-Dawley rat stomach content measured at 2 hrs; type: ADME, tissue-based; conditions: read-out: Ct; method in brief: as §4
[16] = Drug distribution in Sprague-Dawley rat ascites fluid measured at 12 hrs; type: ADME, tissue-based, Ascitic fluid; conditions: read-out: Ct; method in brief: as §4
Clostridioides difficile [17] = test: Antibacterial activity against fluoroquinolone-resistant Clostridioides difficile CB1939 measured after 3 days; type: functional; conditions: CB1939, 72 h, time 3 day
Helicobacter pylori [18] = test: Antibacterial activity against Helicobacter pylori infected in C57/BL6 mouse assessed as bacterial load in stomach at 1 mg/kg administered twice daily via oral gavage starting from 7 days post inoculation and administered for 7 days in presence of 10 mg/kg clarithromycin and 20 mg/kg amoxicillin (reference value: 5.25 log10CFU); type: functional; conditions: time 7 day
[19] = Drug distribution in Sprague-Dawley rat stomach tissue measured at 0.5 hrs; type: ADME, tissue-based; conditions: read-out: Ct; method in brief: as §4
Helicobacter pylori [20] = test: Resistance development in Helicobacter pylori MMX 3719 assessed as spontaneous resistance frequency using at 1.90 x 10^8 CFU inoculum at 1 ug/ml; type: functional; conditions: dose 1 µg/ml; method in brief: as §1
Bacteroides fragilis = test: Antibacterial activity against metronidazole-resistant Bacteroides fragilis MMX 3387; type: functional
Helicobacter pylori [21] = test: Resistance development in Helicobacter pylori MMX 3719 assessed as spontaneous resistance frequency using at 1.90 x 10^8 CFU inoculum at 2 ug/ml; type: functional; conditions: dose 2 µg/ml; method in brief: as §1
Clostridioides difficile [22] = test: Antibacterial activity against Clostridioides difficile CB1921 ATCC BAA1382 measured after 3 days; type: functional; conditions: CB1921 ATCC BAA1382, 72 h, time 3 day
[23] = Drug distribution in Sprague-Dawley rat gums measured at 0.5 hrs; type: ADME, tissue-based, Gingiva; conditions: read-out: Ct; method in brief: as §4
[24] = Tmax in Sprague-Dawley rat at 50 mg/kg, po; type: ADME, organism-based; conditions: in vivo
[25] = Drug distribution in Sprague-Dawley rat vaginal tissue measured at 12 hrs; type: ADME, tissue-based, Vagina; conditions: female, read-out: Ct; method in brief: as §4
[26] = Drug distribution in Sprague-Dawley rat brain measured at 6 hrs; type: ADME, tissue-based; conditions: read-out: Ct; method in brief: as §4
Phocaeicola vulgatus = test: Antibacterial activity against metronidazole-resistant Bacteroides vulgatus 3490; type: functional
Syrian golden hamster [27] = test: Antibacterial activity against Clostridioides difficile UNT-103-1 infected in Syrian hamster assessed as mortality at 5 mg/kg, po administered once a daily for 5 days after 18 hrs post 10 mg/kg clindamycin treatment and measured after 7 to 9 days; type: functional, Mesocricetus auratus; conditions: time 7-9 day; method in brief: as §2
[28] = Drug distribution in Sprague-Dawley rat stomach content measured at 0.5 hrs; type: ADME, tissue-based; conditions: read-out: Ct; method in brief: as §4
[29] = AUC in Beagle dog at 25 mg/kg, po; type: ADME, organism-based, Canis lupus familiaris; set-up: dose 25 mg/kg, route po; conditions: in vivo; method in brief: as §3
[30] = Drug distribution in Sprague-Dawley rat ascites fluid measured at 6 hrs; type: ADME, tissue-based, Ascitic fluid; conditions: read-out: Ct; method in brief: as §4
[31] = Half life in C57BL/6 mouse at 5 mg/kg, iv; type: ADME, organism-based; conditions: in vivo
[32] = Drug distribution in Sprague-Dawley rat stomach tissue measured at 6 hrs; type: ADME, tissue-based; conditions: read-out: Ct; method in brief: as §4
[33] = Drug distribution in Sprague-Dawley rat vaginal secretion measured at 2 hrs; type: ADME, tissue-based, Vaginal fluid; conditions: female, read-out: Ct; method in brief: as §4
[34] = Drug distribution in Sprague-Dawley rat large intestine content measured at 6 hrs; type: ADME, tissue-based; conditions: read-out: Ct; method in brief: as §4
[35] = Drug distribution in Sprague-Dawley rat large intestine content measured at 2 hrs; type: ADME, tissue-based; conditions: read-out: Ct; method in brief: as §4
[36] = Drug distribution in Sprague-Dawley rat stomach tissue measured at 2 hrs; type: ADME, tissue-based; conditions: read-out: Ct; method in brief: as §4
[37] = Drug distribution in Sprague-Dawley rat large intestine content measured at 0.5 hrs; type: ADME, tissue-based; conditions: read-out: Ct; method in brief: as §4
Helicobacter pylori [38] = test: Resistance development in Helicobacter pylori MMX 3719 assessed as spontaneous resistance frequency using at 1.90 x 10^8 CFU inoculum at 0.5 ug/ml; type: functional; conditions: dose 0.5 µg/ml; method in brief: as §1
[39] = Drug distribution in Sprague-Dawley rat gums measured at 6 hrs; type: ADME, tissue-based, Gingiva; conditions: read-out: Ct; method in brief: as §4
[40] = Drug distribution in Sprague-Dawley rat vaginal tissue measured at 0.5 hrs; type: ADME, tissue-based, Vagina; conditions: female, read-out: Ct; method in brief: as §4
Helicobacter pylori [41] = test: Resistance development in Helicobacter pylori MMX 3719 assessed as mutation prevention concentration using at 1.90 x 10^8 CFU inoculum; type: functional; conditions: dose 0.5 µg/ml; method in brief: as §1

Question: With `CO[C@H]1/C=C/O[C@@]2(C)Oc3c(C)c(O)c4c(c3C2=O)C2=NC3(CCN(CCn5c([N+](=O)[O-])cnc5C)CC3)NC2=C(NC(=O)/C(C)=C\C=C\[C@H](C)[C@H](O)[C@@H](C)[C@@H](O)[C@@H](C)[C@H](OC(C)=O)[C@@H]1C)C4=O` [RIFASUTENIZOL] as the compound, how does the bioavailability [1] read?
Answer: 48%

Question: What about the MIC (Gardnerella vaginalis [2]) of the same compound?
Answer: 4 ng/mL (≈ 0.00424 µM)

Question: What about the Activity (Helicobacter pylori [3]) of the same compound?
Answer: <5 10^-9No_unit

Question: What about the MIC (Prevotella bivia) of the same compound?
Answer: 0.015 µg/mL (≈ 0.0159 µM)

Question: And the Activity (Syrian golden hamster [4])?
Answer: 100%

Question: And the Vd [5]?
Answer: 1.6 L/kg

Question: And the AUC [6]?
Answer: 3760 ng·h/mL

Question: And the MIC (Bifidobacterium longum)?
Answer: 0.015 µg/mL (≈ 0.0159 µM)

Question: And the concentration at 12 h [7]?
Answer: 2980 ng/g

Question: And the Tmax [8]?
Answer: 30 min

Question: And the Activity (Syrian golden hamster [9])?
Answer: 100%

Question: What about the Activity (Helicobacter pylori [10]) of the same compound?
Answer: 2.89 log10CFU

Question: What about the Activity (Clostridioides difficile [11]) of the same compound?
Answer: 1 µg/mL

Question: What about the concentration at 0.5 h [12] of the same compound?
Answer: 114 ng/g

Question: What about the concentration at 6 h [13] of the same compound?
Answer: 28800 ng/g

Question: What about the MIC (Gardnerella vaginalis [14]) of the same compound?
Answer: 4 ng/mL (≈ 0.00424 µM)

Question: And the concentration at 2 h [15]?
Answer: 1.75e+06 ng/g

Question: And the concentration at 12 h [16]?
Answer: 84.5 ng/g

Question: What about the MIC (Clostridioides difficile [17]) of the same compound?
Answer: ≤ 2 ng/mL

Question: And the Activity (Helicobacter pylori [18])?
Answer: 1.7 log10CFU

Question: And the concentration at 0.5 h [19]?
Answer: 113000 ng/g

Question: And the Activity (Helicobacter pylori [20])?
Answer: <5 10^-9No_unit

Question: And the MIC (Bacteroides fragilis)?
Answer: 0.015 µg/mL (≈ 0.0159 µM)

Question: And the Activity (Helicobacter pylori [21])?
Answer: <5 10^-9No_unit

Question: And the MIC (Clostridioides difficile [22])?
Answer: ≤ 2 ng/mL

Question: And the concentration at 0.5 h [23]?
Answer: 3470 ng/g

Question: And the Tmax [24]?
Answer: 1.8 h

Question: What about the concentration at 12 h [25] of the same compound?
Answer: 35.8 ng/g

Question: What about the concentration at 6 h [26] of the same compound?
Answer: 156 ng/g

Question: What about the MIC (Phocaeicola vulgatus) of the same compound?
Answer: 0.03 µg/mL (≈ 0.0318 µM)

Question: What about the Activity (Syrian golden hamster [27]) of the same compound?
Answer: 10%

Question: And the concentration at 0.5 h [28]?
Answer: 3.26e+06 ng/g

Question: And the AUC [29]?
Answer: 14800 ng·h/mL

Question: And the concentration at 6 h [30]?
Answer: 3480 ng/g

Question: What about the half-life [31] of the same compound?
Answer: 48 min

Question: And the concentration at 6 h [32]?
Answer: 10600 ng/g

Question: What about the concentration at 2 h [33] of the same compound?
Answer: 43700 ng/g

Question: What about the concentration at 6 h [34] of the same compound?
Answer: 84300 ng/g

Question: What about the concentration at 2 h [35] of the same compound?
Answer: 1170 ng/g

Question: What about the concentration at 2 h [36] of the same compound?
Answer: 72500 ng/g

Question: And the concentration at 0.5 h [37]?
Answer: 1480 ng/g

Question: And the Activity (Helicobacter pylori [38])?
Answer: <5 10^-9No_unit

Question: What about the concentration at 6 h [39] of the same compound?
Answer: 3660 ng/g

Question: And the concentration at 0.5 h [40]?
Answer: 2800 ng/g

Question: What about the Activity (Helicobacter pylori [41]) of the same compound?
Answer: <=0.5 ug ml-1
